Laboratory results: ChEMBL document CHEMBL4138248, “Discovery of naphtho[1,2-d]oxazole derivatives as potential anti-HCV agents through inducing heme oxygenase-1 expression” (Eur J Med Chem, 2018)
Activity calls are given as the source filed them. No cut-off for these calls is given here.

Legend:
Hepatitis C virus [1] = assay: Antiviral activity against HCV infected in human Ava5 cells assessed as inhibition of NS5B protein synthesis after 3 days by Western blot method; assay type: functional, organism-based; conditions: Hepacivirus hominis
Method in brief: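 Ava5 cells, seeded at 5×10^4 per well and grown overnight, were treated for 3 days. Lysates were made in RIPA buffer and 10 µg protein was run on 10% SDS-PAGE. Blots were probed with anti-NS5B, with GAPDH as loading control.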

Hepatitis C virus [2] = assay: Antiviral activity against HCV infected in human Ava5 cells assessed as inhibition of NS5B protein synthesis at 1 uM after 3 days in presence of HO-1 inhibitor SnPP by Western blot method; assay type: functional, organism-based; conditions: Hepacivirus hominis
Method in brief: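 Ava5 cells were co-incubated for 3 days with test compound at 1 μM plus the HO-1 inhibitor SnPP (tin protoporphyrin IX) at 0–5 μM. Lysates went to western blot for NS5B and GAPDH. RNA went to RT-qPCR normalized to gapdh mRNA. Mean ± SD of three independent experiments.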

[3] = biological target: T1, Heme oxygenase 1 (Homo sapiens) (UniProt P09601); assay: Induction of HO-1-mediated ISRE promoter activity in human Ava5 cells transfected with pISRE-Luc after 3 days; assay type: cell-based
T1 sequence (whole entry): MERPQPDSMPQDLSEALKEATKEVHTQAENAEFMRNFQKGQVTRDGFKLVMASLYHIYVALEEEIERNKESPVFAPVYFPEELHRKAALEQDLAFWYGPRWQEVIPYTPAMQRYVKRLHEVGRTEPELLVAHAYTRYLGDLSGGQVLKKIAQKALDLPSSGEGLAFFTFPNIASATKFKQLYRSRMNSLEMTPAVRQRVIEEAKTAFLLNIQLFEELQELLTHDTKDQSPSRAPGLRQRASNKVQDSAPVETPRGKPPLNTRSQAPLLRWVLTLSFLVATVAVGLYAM
Method in brief: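 Ava5 cells carrying pISRE-Luc (ISRE-driven firefly luciferase) were treated for 3 days at increasing concentrations. Luciferase activity was read in cell lysates, normalized to co-transfected pCMV-SEAP.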

[4] = biological target: T1, Heme oxygenase 1 (Homo sapiens); assay: Induction of HO-1-mediated PKR mRNA expression in human Ava5 cells after 3 days by RT-qPCR method; assay type: cell-based
Method in brief: (§1)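 Ava5 cells were treated for 3 days at the indicated concentrations. Target mRNAs were measured by RT-qPCR with specific primers and normalized to endogenous gapdh. Results are relative to DMSO-treated cells.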

[5] = Induction of HO1 (unknown origin) promoter activity expressed in human Ava5 cells transfected with pHO-1-Luc after 3 days; assay type: cell-based
Method in brief: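 Ava5 cells were transfected with 0.5 µg pHO-1-Luc, with pCMV-SEAP (0.1 µg) co-transfected for normalization. Cells were then treated at various concentrations for 3 days, and luciferase was read in lysates. Mean ± SD of three independent experiments.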

[6] = biological target: T2, Transcription regulator protein BACH1 (Homo sapiens) (UniProt O14867); assay: Reduction of bach-1 translocation into nucleus of human Ava5 cells after 3 days by Western blot method
T2 sequence (whole entry): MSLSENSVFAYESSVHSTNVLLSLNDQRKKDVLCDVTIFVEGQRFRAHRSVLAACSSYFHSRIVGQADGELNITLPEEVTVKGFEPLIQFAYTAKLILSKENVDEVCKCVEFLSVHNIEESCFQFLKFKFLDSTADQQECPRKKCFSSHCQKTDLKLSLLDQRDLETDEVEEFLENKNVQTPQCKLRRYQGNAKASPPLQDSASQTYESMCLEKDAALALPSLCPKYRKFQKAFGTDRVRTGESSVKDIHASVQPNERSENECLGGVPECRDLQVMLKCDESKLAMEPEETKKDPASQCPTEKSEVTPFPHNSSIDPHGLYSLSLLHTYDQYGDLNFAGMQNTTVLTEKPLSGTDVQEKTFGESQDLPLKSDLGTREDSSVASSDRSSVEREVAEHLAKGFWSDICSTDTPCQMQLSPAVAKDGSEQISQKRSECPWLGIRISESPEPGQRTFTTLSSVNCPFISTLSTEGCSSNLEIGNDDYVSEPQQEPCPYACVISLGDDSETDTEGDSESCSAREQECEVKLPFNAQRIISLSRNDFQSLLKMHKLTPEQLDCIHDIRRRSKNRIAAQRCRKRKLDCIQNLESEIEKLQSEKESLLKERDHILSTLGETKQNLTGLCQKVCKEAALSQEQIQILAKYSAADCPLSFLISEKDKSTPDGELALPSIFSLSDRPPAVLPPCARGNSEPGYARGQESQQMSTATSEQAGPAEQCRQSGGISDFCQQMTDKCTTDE

[7] = biological target: T1, Heme oxygenase 1 (Homo sapiens); assay: Induction of HO-1-mediated OAS1 mRNA expression in human Ava5 cells after 3 days by RT-qPCR method; assay type: cell-based; method in brief: as §1
[8] = biological target: T1, Heme oxygenase 1 (Homo sapiens); assay: Induction of HO-1-mediated reduction on HCV NS3/4A protease activity in human Huh-7 cells transfected with pEG(DE4AB)SEAP/pNS3/4A after 3 days; assay type: cell-based
Method in brief: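 Huh-7 cells were co-transfected with the pEG(DE4AB)SEAP reporter and the NS3/4A expression plasmid pNS3/4A, then treated for 3 days. Secreted SEAP activity reports protease activity and is expressed as fold of untreated control (set to 1). Mean ± SD, n=3.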

Hepatitis C virus [9] = assay: Antiviral activity against HCV infected in human Ava5 cells assessed as inhibition of viral RNA replication at 5 uM after 3 days by RT-qPCR method relative to control; assay type: functional, Hepacivirus hominis; conditions: Ava5, 72 h
Method in brief: (§2)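 Ava5 replicon cells were exposed to 5 or 20 μM for 3 days, starting from 10 mM DMSO stocks diluted in medium. HCV RNA was quantified by RT-qPCR against gapdh and expressed as % inhibition relative to untreated control. Ribavirin was the reference drug. Mean ± SD of three independent experiments.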

Hepatitis C virus [10] = assay: Antiviral activity against HCV infected in human Ava5 cells assessed as inhibition of viral RNA replication at 20 uM after 3 days by RT-qPCR method relative to control; assay type: functional, Hepacivirus hominis; conditions: Ava5, 72 h; method in brief: as §2
Hepatitis C virus [11] = assay: Antiviral activity against HCV JFH-1 infected in human Huh7.5 cells assessed as inhibition of viral RNA replication after 3 days by RT-qPCR method; assay type: functional, organism-based; conditions: Hepacivirus hominis
Homo sapiens = species on record: Homo sapiens; assay: Downregulation of bach-1 protein expression in human Ava5 cells after 3 days by Western blot method; assay type: functional, cell-based
Method in brief: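 Ava5 cells were treated for 3 days at the indicated concentrations. Whole-cell lysates were immunoblotted with anti-Nrf2, anti-Keap-1, anti-bach1 and anti-GAPDH.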

[12] = Cytotoxicity against human Ava5 cells assessed as cell viability at 20 uM after 72 hrs by XTT assay relative to control; assay type: cell-based; conditions: read-out: Activity
Method in brief: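 XTT viability assay run alongside the antiviral assays. Ava5 cells were plated at 5×10^3 per well and exposed to 20 or 200 μM for 72 h at 37 °C in humidified 5% CO₂. Viability is expressed as % of untreated cells.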

[13] = Selectivity index, ratio of CC50 for human Ava5 cells to IC50 for HCV; assay type: toxicity; conditions: read-out: Ratio CC50/IC50
Method in brief: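 SI = CC50/IC50. CC50 comes from 72 h XTT in […] Ava5 cells. IC50 is the concentration giving 50% inhibition of HCV, measured by RT-qPCR after 3 days in Ava5 cells.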

COc1ccc(Nc2cc3oc(-c4ccco4)nc3c3ccccc23)cc1
inhibition (Hepatitis C virus [1]): Dose-dependent effect | inhibition (Hepatitis C virus [2]): inactive | Activity [3]: Dose-dependent effect | Activity [4]: Dose-dependent effect | Activity [5]: Dose-dependent effect | Activity [6]: Dose-dependent effect | Activity [7]: Dose-dependent effect | Activity [8]: Dose-dependent effect | inhibition at 5 µM (Hepatitis C virus [9]): 92.1% | inhibition at 20 µM (Hepatitis C virus [10]): 94.6% | inhibition (Hepatitis C virus [11]): Dose-dependent effect | Activity (Homo sapiens): Dose-dependent effect | viability at 72 h, 20 µM [12]: 89.5% | selectivity ratio [13]: 229
